From the RNAGym collection of RNA variant scans (doi:10.1126/science.aae0568) come the findings set out here.

To fix the notation:
B1: tRNA (parent)
chain: GUUCCGUUGGCGUAAUGGUAACGCGUCUCCCUCCUAAGGAGAAGACUGCGGGUUCGAGUCCCGUACGGAACG

Fewer inactive variants are shown than the library holds.

Variants of B1 are the subject of the series. In words: yeast fitness relative to wild type (ratio to wild type); higher = fitter; tRNA-Arg(CCU), competitive growth, 37 C, YPD. In a few lines:
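Start and end populations of a pooled competition were compared by 100-nucleotide paired-end sequencing of gene amplicons. The Saccharomyces cerevisiae strains carried tRNA-Arg(CCU) gene variants at the native genomic locus, synthesised with a 3% per-site mutation rate at 69 sites, and competed in YPD at 37°C for 24 hours in six parallel replicates. Darwinian fitness relative to wild type was based on the change in genotype frequencies. Genotypes required ≥ 100 starting reads, and estimates < 0.5 were set to 0.5.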
In the case of GUUCCGUUGGCAUAAUGGUAACGCGUCUCCCGUCUAAGGAGAAGACUGCGGGUUGGAGUCCCGUACGGAGCG, the yeast fitness is not above 0.5. In the case of GUUCCGUUGGCAUAAUGGUAACGCGUCGCCCUCCUGAGGAGAAGACUGCGGGUUCGAGUCCCGUACGGAACG it was not above 0.5; in that of GUUCCGUUGGCCUCGUGGUAACGCGUCUCCCUCCUACGGAGAAGACUGCGGGUUCGUGUCCCGUACGGAACG, 0.682. Take GUUCCGUUGGCAUAAUGGUAACGCGUCUCCCUCCUAAGGAGAAGACCGCGGGUUCGAGUCCCGUACGGAACG: the yeast fitness was 0.905. With GUUCCGUUGGCAUAAUGGUAACGCGUCUCCCUCCAAAGGAGAAGACUGCGGGUUCGAAUCCCGUAGGAAACG the figure was not above 0.5; with GUUCCGUUGGCAUAAUGGUAACGCGUCUCCCUCCCACGGAGAAGACUGCGGGUUCGAGUCCUGUCCGGAACG, not above 0.5; with GUUCCGUUGGCCUCAUGGUAACGCGUCUCCCUCCUAAGGAGAAGACUGCGGGUUCGAGUCCCGUACGGAACG, 0.731. With GUUCCGUUGGCAUAAUGGUAACGCGUCUCCCCCCAAAGGAGAAGACUGCGGGUUCGAAUCCCGUACGAAACG the figure was not above 0.5; with GUUCCGUUGGCAUAAUGGUAACGCGUCUCCCUCCUAAGGAGAAGACUGCGGGUGCGAGUCCCGUUCAGAACG, not above 0.5; with GUUCCGUUGGCAUAAUGGUAACGCGUCUCCCACCUAAGGAGAAGAAUGCGGGUUCGAGUCCCGUAUGGAACG, not above 0.5.

Turning to GUUCCGUUGGCAUAAUGGUAACGCGUCGCUCUCCUCAGGAGAAGACUGCGGGUUCGAGUCCCGUACGGAACG, the yeast fitness was not above 0.5.

For the variant GUUCCGUUGGCAUAAUGGUAACGCGUCUCCCUCCUAAGGAGAAGACCGCGGGUUCGAGUCCCGUACGGUACG, the yeast fitness was 0.757. As for GUUCCGUUGGCAUAAUGGUAACGCGUCUCCCUCCAAAGGAGAAGACUGCGCGUUCGAGUCCCGUACGGAACG, the yeast fitness was not above 0.5. Take GUUCCGUUGGCAUAAUGGUAACGCGACUCCCUCCUAAGGAGAAGACUGCGGGUUCGAGUCCCGUACGGAACG: the yeast fitness amounted to 0.941. With GUUCCGUUGGCAUAAUGGUAACGCGCCUCCCUCCUAAGGAGAAGACUGCGGGUUCGAGUCCCGUACGGAACG the figure was 0.878. With GUUCCGUUGGCAUAAUGGUAACGCGCCUCCCUCCUAAGGAGAAGACUGCGGGUUCGAGUCCUGUACGGAACG the figure was 0.579. Turning to GUUCCGUUGGCAUAAUGGUAACGCGUCUCCCCCCUAAGGAGAAGACUGCGGGUUCGAGUCCCGUACGGAACG, the yeast fitness amounted to 0.914. In the case of GUUCCGUUGGCAUAAUGGUAACGCGUCUCCCUCCUAAGGAGAAGACUGCGGGAUCGAGUCCCGUACGGAACG it was 0.62; in that of GUUCCGUUGGCAUAAUGGUAACGCGUCACCCUCCUAAGGAGAAGACUGCGGGUUGGAGUCCCGUACGGAACG, not above 0.5. As to GUUCCGUUGGCAUAAUGGUAACGCGUCCCCCUCCUAAGGCGAAGACUACGGGUUCGAGUCCCGUACGGAACG, the yeast fitness is 0.61. With GUUCCGUUGGCAUAAUGGUAACGCGUCCCCUUCCUAAGGAGAAGACUGCGGAUUCCAGUCCCGUACGGAACG the figure was not above 0.5; with GUUCCGUUGGCAUAAUGGUAACGCGUCCCCCUCCUACGGAGACGACUGGGGGUUCGAGUCCCGUACGGAACG, 0.548. In the case of GUUCCGUUGGCCUCGUGGUAACGCGUCUCCCUCCUACGGAGAAGACUGCGGGUUCGAGUCCCGUACGGAACG it was 0.606; in that of GUUCCGUUGGCAUAAUGGUAACGCGCCUCCCUCCUAAGGAGAAGACUGCGGGUUCGAAUCCCGUACGGAACG, 0.675. With GUUCCGUUGGCAUAAUGGUAACGCGUCUCCCUCCUAAGGAGAAGACUGCGGGGUCGACUCACGUACGGAACG the figure was not above 0.5.

GUUCCGUUGGCAUAAUGGUAACGCGUCUCCCUCCAAAGGAGAAGACUGCGGGUUCGAGUCCCGUACGGAACG: the yeast fitness was 0.706. With GUUCCGUUGGCAUAAUGGUAACGCGUCGCCCUGCUAAGGAGAAGACUGCGGGUUCGAGUCCCGUACGGUACG the figure was not above 0.5. With GUUCCGUUGGCAUAAUGGUAACGCGUCUCCCUCCUAAGGAGAAGACCGCGGGUUCGCGUCCCGUACGGAACG the figure was 0.579; with GUUCCGUUGGCCUCAUGGUAACGUGUCUCCCUCCUAAGGAGAAGUCUGCGGGUUCGAAUCCCGUGCGGAACG, not above 0.5; with GUUCCGUUGGCAUAAUGGUAACGCGUCUCCCUCCUAAGGAGAAGACUGCGGGUUCGAGUCCCGAACGGAACG, 0.849. As to GUUCCGUUGGCAUAAUGGUAACGCGACUCCCUCCUAAGGAGAAGACUGCGGGUUCGAGUCCCGUACGGAUCG, the yeast fitness came out at 0.523. In the case of GUUCCGUUGGCAUAAUGGUAACGCGCCUCCCUCCUAAGGAGAAGACCGCGGGUUCGCGUCCCGUACGGAACG it was not above 0.5; in that of GUUCCGUUGGCCUAAUGGUAACGCGUCUCCCUCCUAAGGAGAAGACUGCGGGUUCGAGUCCCGUACGGAACG, 0.98. In the case of GUUCCGUUGGCAUAAUGGUAACGCGUCACCCUCCUAAGGAGAAGACUGCGGGUCCGAGUCCCAUACGGAGCG it was not above 0.5. In the case of GUUCCGUUGGCAUAAUGGUAACGCGUCGCUCUCCUAAGGAGAAGACUGCGGGUUCGAGUCACGUACGGUACG it was 0.679; in that of GUUCCGUUGGCAUAAUGGUAACGCGUCUCCCGUCUAAGGAGAAGUCUGCGGGUUUGAGUCCCGUACGGAACG, not above 0.5; in that of GUUCCGUUGGCAUAAUGGUAACGCGUCUCCCCCCUAAGGAGCACACUGCGGGUUCGAGUCCCGUACGGCACG, not above 0.5. With GUUCCGUUGGCAUAAUGGUAACGCGUCUCCCUCCUAAGGAGAAGACGGCGGGAUCGAGUCCCGUACGGAACG, the yeast fitness was not above 0.5.
